These results are taken from ChEMBL document CHEMBL1641572, “Vasorelaxant effect of flavonoids through calmodulin inhibition: Ex vivo, in vitro, and in silico approaches” (Bioorg Med Chem, 2011).

The test system of assay [1] is Aorta. Put plainly: Vasorelaxant activity in Wistar rat endothelium-intact thoracic aortic ring assessed as inhibition of noradrenaline-induced contraction treated after noradrenaline challenge measured after 60 mins. The assay is classed as functional, tissue-based. Particulars: for IC50: 1 h. A digest of the protocol: (§1)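 Thoracic aortic rings (3–5 mm) from Wistar rats (200–300 g), endothelium intact or manually removed, were held in Krebs at 37 °C gassed O2/CO2 (9:1) at 3.0 g resting tension. Three NA (0.1 µM) primings were given; endothelium status was checked by carbachol (1 µM) relaxation. Rings precontracted with NA received compounds in quarter-log cumulative concentrations under isometric recording. n=6 animals.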

The test system of assay [2] is Aorta. Put plainly: Vasorelaxant activity in Wistar rat endothelium-denuded thoracic aortic ring assessed as inhibition of noradrenaline-induced contraction treated after noradrenaline challenge measured after 60 mins. It is filed as functional, tissue-based. To be noted: for IC50: 1 h. A digest of the protocol: as §1
The test system of assay [3] is Aorta. The experiment in a line: Vasorelaxant activity in Wistar rat endothelium-intact thoracic aortic ring assessed as inhibition of noradrenaline-induced contraction treated after noradrenaline challenge measured after 60 mins relative to control. The assay is classed as functional. Particulars: 1 h.
The test system of assay [4] is Aorta. The experiment in a line: Vasorelaxant activity in Wistar rat endothelium-denuded thoracic aortic ring assessed as inhibition of noradrenaline-induced contraction treated after noradrenaline challenge measured after 60 mins relative to control. It is filed as functional. To be noted: 1 h.
For assay [5], the target named is T1, Calmodulin-1 (Homo sapiens, UniProt P0DP23). The experiment in a line: Inhibition of human recombinant calmodulin assessed as inhibition of calmodulin-sensitive cAMP phosphodiesterase activation after 15 mins by spectrophotometric analysis.
The target of assay [6] is T1, Calmodulin-1. The experiment in a line: Ratio of chlorpromazine IC50 to compound IC50 for human recombinant calmodulin.
Assay [7] concerns Aorta. Put plainly: Vasorelaxant activity in Wistar rat endothelium-intact thoracic aortic ring assessed as inhibition of noradrenaline-induced contraction treated after noradrenaline challenge measured after 60 mins in presence of chlorpromazine. It is filed as functional, tissue-based. A digest of the protocol:
(§2)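 Rat aortic rings (endothelium intact or denuded) in 37 °C Krebs under 3.0 g tension were preincubated with chlorpromazine (1 µM). They were then contracted with NA, and compound was added in quarter-log cumulative concentrations while isometric tension was recorded. n=6 animals.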

For assay [8], the system named is Aorta. The experiment in a line: Vasorelaxant activity in Wistar rat endothelium-denuded thoracic aortic ring assessed as inhibition of noradrenaline-induced contraction treated after noradrenaline challenge measured after 60 mins in presence of chlorpromazine. The assay is classed as functional, tissue-based. A digest of the protocol:
as §2

The target in assay [9] is T1, Calmodulin-1. The experiment in a line: Inhibition of calmodulin assessed as inhibition of calmodulin-calcium-PDE1 complex formation. A digest of the protocol: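 Human recombinant CaM (0.08 µg) was preincubated 30 min with 0.015 units bovine-brain PDE1 and 0.063 units 5'-nucleotidase in Tris–HCl/imidazole buffer with Mg acetate, 2.5 mM CaCl2 and BSA, pH 7.0. Compounds at 0.5–65 µM in ACN/water (1:1) were added for 30 min. cAMP started a 15-min reaction, and malachite green read phosphate at 700 nm. IC50 came from hyperbolic fit, n≥6.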

For assay [10], the target named is T1, Calmodulin-1. Put plainly: Inhibition of calmodulin assessed as inhibition of calmodulin-calcium-[…] complex formation.

The term IC50 denotes the midpoint of a concentration-inhibition curve. As a reminder, the Emax is the size of the effect at its maximum, as opposed to the concentration needed.

Calls of active or inactive are those of the source. The rule behind the calls is not given here.

Take `O=c1c(O)c(-c2ccccc2)oc2ccccc12` [FLAVONOL]: the inhibition entry in the assay on Aorta [1], with Aorta [2] and on Calmodulin-1 [5] was “Dose-dependent effect” in each case. For the same compound, the results for the IC50 in the assay on Aorta [1], in the assay with Aorta [2] and at Calmodulin-1 [5] were 204 µM, 248 µM and 55.2 µM, respectively. Moreover, the figures for the Emax with Aorta [3] and in the assay with Aorta [4] were 67.8% and 29.8%, respectively. The Ratio IC50 at Calmodulin-1 [6] turned out to be 0.36.

With `O=c1cc(-c2ccccc2)oc2ccc(O)cc12` [6-HYDROXYFLAVONE], the inhibition entry with Aorta [1], in the assay with Aorta [2] and on Calmodulin-1 [5] was “Dose-dependent effect” each time. In addition, the IC50 with Aorta [1] was 20.8 µM; with Aorta [2], 112 µM; on Calmodulin-1 [5], 5.17 µM. In addition, the maximal effect (Emax) in the assay on Aorta [3] came to 105%; with Aorta [4] it was 51.8%. Moreover, on Calmodulin-1 [6], the Ratio IC50 was 3.89. The result in the assay on Aorta [7] and in the assay on Aorta [8] was Active.

Consider `O=C1C[C@@H](c2ccc(O)cc2)Oc2cc(O)cc(O)c21`, for which the inhibition entry on Calmodulin-1 [5] is “Dose-dependent effect”.

For the compound `COC(=O)C1=C(C)NC(C)=C(C(=O)OC)C1c1ccccc1[N+](=O)[O-]` [NIFEDIPINE], in the assay with Aorta [2], the half-maximal inhibitory concentration (IC50) came out at 0.02 µM. Further, the Emax in the assay with Aorta [4] came out at 102%.

With `O=c1cc(-c2ccccc2)oc2ccccc12` [FLAVONE], the inhibition entry in the assay with Aorta [1], with Aorta [2] and on Calmodulin-1 [5] was “Dose-dependent effect” in each case. The half-inhibitory concentration (IC50) with Aorta [1] worked out at 46 µM; in the assay on Aorta [2] it was 203 µM; at Calmodulin-1 [5], 102 µM. The Emax is 98.6% in the assay with Aorta [3] and 81% in the assay on Aorta [4]. At Calmodulin-1 [6], the Ratio IC50 came to 0.34.

For the compound `C[N+](C)(C)CCOC(N)=O` [CARBACHOL], the IC50 in the assay on Aorta [1] came to 0.79 µM. Also, the Emax in the assay with Aorta [3] was 88.6%.

As for `COc1ccc([C@@H]2CC(=O)c3c(O)cc(O[C@@H]4O[C@H](CO[C@@H]5O[C@@H](C)[C@H](O)[C@@H](O)[C@H]5O)[C@@H](O)[C@H](O)[C@H]4O)cc3O2)cc1O` [HESPERIDIN], the results for the IC50 on Calmodulin-1 [9] and on Calmodulin-1 [10] were 74 µM and 70 µM, respectively.

As for `O=c1cc(-c2ccccc2)oc2cc(O)cc(O)c12` [CHRYSIN], the inhibition entry with Aorta [1], with Aorta [2] and at Calmodulin-1 [5] was “Dose-dependent effect” in each case. Moreover, the half-inhibitory concentration (IC50) with Aorta [1] worked out at 75.7 µM; with Aorta [2], 107 µM; on Calmodulin-1 [5] it was 33.4 µM. For the same compound, the results for the maximal response (Emax) with Aorta [3] and in the assay with Aorta [4] were 44.8% and 16%, respectively. Moreover, at Calmodulin-1 [6], the Ratio IC50 turned out to be 1.03.

Regarding `O=c1cc(-c2ccccc2)oc2cc(O)ccc12` [7-HYDROXYFLAVONE], the inhibition result with Aorta [1], with Aorta [2] and on Calmodulin-1 [5] was “Dose-dependent effect” each time. For the same compound, the IC50 with Aorta [1] came out at 37.8 µM; in the assay on Aorta [2] it was 167 µM; at Calmodulin-1 [5], 37.1 µM. Also, the results for the Emax in the assay on Aorta [3] and in the assay with Aorta [4] were 80.6% and 40.4%, respectively. Moreover, the Ratio IC50 on Calmodulin-1 [6] is 0.54.

For `O=c1c(O)c(-c2ccc(O)c(O)c2)oc2cc(O)cc(O)c12` [QUERCETIN], the inhibition entry in the assay with Aorta [1], with Aorta [2] and at Calmodulin-1 [5] was “Dose-dependent effect” throughout. Further, the IC50 turned out to be 162 µM in the assay with Aorta [1], 222 µM with Aorta [2] and 13 µM at Calmodulin-1 [5]. Also, the results for the Emax in the assay on Aorta [3] and in the assay on Aorta [4] were 83.2% and 43.2%, respectively. Also, on Calmodulin-1 [6], the Ratio IC50 amounted to 2.82.
